# From PubChem BioAssay
# Calls of active or inactive are those of the source.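 Rule for the calls, unless noted: active = mean duplicate potentiation above the buffer control mean plus 5 SD of buffer wells; inactive = the rest.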
# Key:
# [1] = nonspecific flux increase, KCNQ1-free cells – parental CHO cells, counter-screen for KCNQ1 potentiator project (AID 493006;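 active = duplicate-averaged activation above buffer control mean plus 5 SD of those controls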;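 for activation: fluorescence ratio of max minus min over baseline after K+ and Tl+ depolarization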); conditions: parental CHO-K1 cells, FluxOR thallium flux, at 10 µM; hits give high values
# Summary of the method: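 Assay system: parental CHO-K1 cells lacking KCNQ1, loaded with FluxOR thallium dye; timing: dye 90 min RT, compound 20 min RT; signal: kinetic thallium-flux fluorescence; repeats: duplicate wells per compound, percent values averaged; benchmarks: buffer and R-L3 controls; reagent: Potassium/thallium depolarization pulse; read-out: fluorescence change ratio scaled 0% buffer, 100% R-L3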
# [2] = molecular target: Potassium voltage-gated channel subfamily KQT member 1 (Homo sapiens) (UniProt P51787); assay: enhancement of KCNQ1 channel thallium flux – FluxOR thallium flux, CHO cells, duplicates, confirmation (AID 493007;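 active = potentiation averaged over duplicate wells exceeding buffer-only control mean by more than 3 SD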;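 for outcome: cells depolarized by a potassium plus thallium sulfate stimulus after compound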); conditions: KCNQ1 cell line, FluxOR thallium flux fluorescence, at 10 µM; hits give high values, % of reference activator effect, buffer zero
# Summary of the method: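 material = CHO cells stably expressing the KCNQ1 potassium channel | repeats = duplicate wells per compound | measure = percent activation between buffer and R-L3 responses | signal = FluxOR thallium-flux fluorescence, kinetic read | schedule = FluxOR dye loading 90 min, compound exposure 20 min, room temperature | control set = buffer and R-L3 controls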
# [3] = molecular target: Potassium voltage-gated channel subfamily KQT member 2 (Rattus norvegicus) (UniProt O88943); assay: KCNQ2 thallium flux enhancement – KCNQ2-CHO-K1 cells, selectivity assay for KCNQ1 potentiator project (AID 493009); conditions: FluxOR thallium flux fluorescence, at 10 µM; hits give high values, scaled: buffer 0, activator control 100;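 note: assay conditions were tuned for KCNQ1 rather than KCNQ2 modulators; signal is max minus min fluorescence divided by baseline after thallium stimulus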
# [4] = molecular target: Potassium voltage-gated channel subfamily KQT member 1 (Homo sapiens) (UniProt P51787); assay: KCNQ1 activators by electrophysiology – IonWorks patch clamp, KCNQ1-CHO cells, orthogonal assay for KCNQ1 potentiator project, confirmation (AID 493184;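 active = current rise at least 3 SD above the untreated control mean in each of two repeat wells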;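 for current potentiation: percent change of the same well's current before compound addition so 0% = no change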); conditions: automated patch clamp current, at 10 µM; hits give high values
# Summary of the method: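 Assay system – CHO cells carrying KCNQ1 · Medium – pH 7.4 external bath · Probe or stimulus – depolarizing pulse to +40 mV from -90 mV · Compound dosing – one dose, 10 µM final · Measured by – automated perforated-patch electrophysiology · Measure – % potentiation of steady-state current relative to pre-compound · Repeats – two replicates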
# [5] = molecular target: Potassium voltage-gated channel subfamily E member 1 (Homo sapiens) + Potassium voltage-gated channel subfamily KQT member 1 (Homo sapiens) (UniProt P15382+P51787); assay: KCNQ1-E1 channel activation – thallium flux, CHO-K1 KCNQ1/E1 cells, selectivity assay for KCNQ1 potentiator project, confirmation (AID 493186;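 active = mean duplicate activation above the buffer control mean plus 5 SD of those controls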); conditions: FluxOR thallium flux, at 10 µM; hits give high values
# Summary of the method: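 Assay system: CHO-K1 cells with KCNQ1/E1 | Dosing: Single compound concentration per well | Incubation: Dye 90 min, compound 20 min, room temperature | Measured by: FluxOR Tl+ flux fluorescence, kinetic read | Controls: Buffer low control, R-L3 high control | Replicates: Duplicate wells per compound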
# Potassium voltage-gated channel subfamily KQT member 1 (Homo sapiens), sequence (P51787 whole entry, looked up): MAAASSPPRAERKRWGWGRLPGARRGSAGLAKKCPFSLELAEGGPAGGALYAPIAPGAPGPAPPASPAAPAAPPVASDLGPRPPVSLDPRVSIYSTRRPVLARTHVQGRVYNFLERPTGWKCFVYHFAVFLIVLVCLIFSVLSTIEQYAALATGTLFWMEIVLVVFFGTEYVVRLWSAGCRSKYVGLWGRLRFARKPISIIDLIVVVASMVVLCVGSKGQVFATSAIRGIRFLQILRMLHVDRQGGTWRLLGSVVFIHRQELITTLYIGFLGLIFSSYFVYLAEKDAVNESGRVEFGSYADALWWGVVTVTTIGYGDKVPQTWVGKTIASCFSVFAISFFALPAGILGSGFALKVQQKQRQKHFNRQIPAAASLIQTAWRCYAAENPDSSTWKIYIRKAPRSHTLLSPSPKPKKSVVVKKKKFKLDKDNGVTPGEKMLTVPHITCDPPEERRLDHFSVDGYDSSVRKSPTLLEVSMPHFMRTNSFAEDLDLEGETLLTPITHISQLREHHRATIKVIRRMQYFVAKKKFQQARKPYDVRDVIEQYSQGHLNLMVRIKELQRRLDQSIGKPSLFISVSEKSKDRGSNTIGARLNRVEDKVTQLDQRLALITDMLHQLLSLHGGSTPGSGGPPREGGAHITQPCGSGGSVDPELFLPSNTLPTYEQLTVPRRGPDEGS
# Potassium voltage-gated channel subfamily KQT member 2 (Rattus norvegicus), sequence (O88943 whole entry, looked up): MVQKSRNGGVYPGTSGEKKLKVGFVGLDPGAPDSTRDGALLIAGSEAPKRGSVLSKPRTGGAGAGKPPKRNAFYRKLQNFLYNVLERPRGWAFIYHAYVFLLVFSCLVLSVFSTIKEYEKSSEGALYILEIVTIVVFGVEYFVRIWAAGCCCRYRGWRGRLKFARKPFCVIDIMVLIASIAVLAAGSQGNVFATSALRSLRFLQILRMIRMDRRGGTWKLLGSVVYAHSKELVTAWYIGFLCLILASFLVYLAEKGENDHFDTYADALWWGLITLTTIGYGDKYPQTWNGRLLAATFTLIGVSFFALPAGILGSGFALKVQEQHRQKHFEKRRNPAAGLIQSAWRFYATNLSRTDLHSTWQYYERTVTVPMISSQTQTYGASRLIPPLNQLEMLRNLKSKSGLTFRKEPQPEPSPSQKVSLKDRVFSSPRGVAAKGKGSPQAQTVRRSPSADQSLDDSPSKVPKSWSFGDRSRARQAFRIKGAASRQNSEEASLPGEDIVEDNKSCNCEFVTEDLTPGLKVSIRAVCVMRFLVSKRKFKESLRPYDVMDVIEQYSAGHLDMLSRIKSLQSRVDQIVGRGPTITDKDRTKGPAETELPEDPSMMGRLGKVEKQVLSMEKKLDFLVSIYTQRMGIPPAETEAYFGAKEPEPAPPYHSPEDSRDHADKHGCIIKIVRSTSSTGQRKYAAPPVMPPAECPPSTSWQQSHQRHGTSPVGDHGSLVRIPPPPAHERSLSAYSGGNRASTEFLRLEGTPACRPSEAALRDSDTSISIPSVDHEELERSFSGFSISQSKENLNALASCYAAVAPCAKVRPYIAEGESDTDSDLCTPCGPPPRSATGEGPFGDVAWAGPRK
# Potassium voltage-gated channel subfamily E member 1 (Homo sapiens) + Potassium voltage-gated channel subfamily KQT member 1 (Homo sapiens), sequence (P51787 whole entry, looked up): as the sequence (P51787 whole entry, looked up) above
smiles,measurement,setting,value
Oc1ccc2ccccc2c1N=Nc1nccs1,activation,[1],328% (active)
same,potentiation,[2],258% (active)
same,potentiation,[3],426% (active)
same,outcome,[4],inactive
O=C(NCc1ccco1)C1CC(c2ccc(Cl)cc2)=NO1 (configuration not stated),outcome,[1],inactive
same,outcome,[2],inactive
same,outcome,[3],inactive
same,outcome,[4],inactive
CN(C)CC(CCCCC(CN(C)C)C(=O)c1ccccc1)C(=O)c1ccccc1 (configuration not stated),outcome,[1],inactive
same,outcome,[2],inactive
same,outcome,[3],inactive
same,outcome,[4],inactive
CCCCCNC(=O)Cn1c(=O)c2c(ncn2CC(C)C)n(Cc2ccccc2)c1=O,outcome,[1],inactive
same,outcome,[2],inactive
same,outcome,[3],inactive
same,outcome,[4],inactive
O=C(CSc1nc2ccccc2[nH]1)N/N=C/c1ccncc1,outcome,[1],inactive
same,outcome,[2],inactive
same,outcome,[3],inactive
same,outcome,[4],inactive
CC(Oc1ccc(Br)cc1)c1nc2c3ccccc3nc(=S)n2[nH]1 (configuration not stated),activation,[1],227% (active)
same,potentiation,[2],45.5% (active)
same,potentiation,[3],178% (active)
same,outcome,[4],inactive
CCN(CC)c1ccc(NC(=S)NC(=O)c2ccco2)cc1,activation,[1],263% (active)
same,potentiation,[2],104% (active)
same,potentiation,[3],322% (active)
same,outcome,[4],inactive
c1ccc(CCCNc2ncnc3nc[nH]c23)cc1,activation,[1],316% (active)
same,potentiation,[2],78.5% (active)
same,potentiation,[3],291% (active)
same,outcome,[4],inactive
Cc1ccc(S(=O)(=O)NN2C(=O)/C(=C/c3cccc(F)c3)SC2=S)cc1,activation,[1],176% (active)
same,potentiation,[2],20.5% (active)
same,potentiation,[3],152% (active)
same,current potentiation,[4],37.3% (active)
COc1ccc2nc(N=Nc3ccc(O)c4ccccc34)sc2c1,activation,[1],210% (active)
same,potentiation,[2],83.5% (active)
same,potentiation,[3],188% (active)
same,outcome,[4],inactive
CC(/C=N/n1c(C2CCCCC2)n[nH]c1=S)=C\c1ccccc1,outcome,[1],inactive
same,potentiation,[2],270% (active)
same,potentiation,[3],423% (active)
same,outcome,[4],inactive
O=C(c1ccco1)N1CCN=C1SCc1ccc(F)cc1,outcome,[1],inactive
same,outcome,[2],inactive
same,outcome,[3],inactive
same,outcome,[4],inactive
Fc1ccc(NC(=S)N/N=C/c2ccc(F)c(F)c2)c(F)c1,outcome,[1],inactive
same,outcome,[2],inactive
same,outcome,[3],inactive
same,outcome,[4],inactive
CCN(Cc1cc2cc(OC)ccc2[nH]c1=O)C(=O)c1ccncc1,outcome,[1],inactive
same,outcome,[2],inactive
same,outcome,[3],inactive
same,outcome,[4],inactive
O=[N+]([O-])c1cccc(-c2ccc3nnc(SCc4ccccn4)n3n2)c1,outcome,[1],inactive
same,outcome,[2],inactive
same,outcome,[3],inactive
same,outcome,[4],inactive
Cc1ccc(S(=O)(=O)Nc2cc(C(F)(F)F)ccc2N2CCOCC2)c(C)c1,outcome,[1],inactive
same,outcome,[2],inactive
same,outcome,[3],inactive
same,outcome,[4],inactive
CCC(C)n1c(=S)[nH]c2c(sc3ccc([N+](=O)[O-])cc32)c1=O (configuration not stated),activation,[1],764% (active)
same,potentiation,[2],342% (active)
same,potentiation,[3],709% (active)
same,outcome,[4],inactive
O=C(NC(=S)Nc1ccccc1N1CCCC1)c1ccco1,activation,[1],174% (active)
same,potentiation,[2],21.5% (active)
same,potentiation,[3],174% (active)
same,outcome,[4],inactive
O=S(=O)(Nc1ccccc1Cl)c1ccc(NS(=O)(=O)c2cccs2)cc1,outcome,[1],inactive
same,potentiation,[2],26.5% (active)
same,outcome,[3],inactive
same,outcome,[4],inactive
CN1CCN(C(=O)/C(=C/c2ccccc2)c2ccccc2)CC1,outcome,[1],inactive
same,outcome,[2],inactive
same,outcome,[3],inactive
same,outcome,[4],inactive
Cn1c(=O)n(CCc2ccccc2)c2ccccc21,outcome,[1],inactive
same,outcome,[2],inactive
same,outcome,[3],inactive
same,outcome,[4],inactive
Cc1cc(C)c(S(=O)(=O)Nc2cccc3nsnc23)c(C)c1,outcome,[1],inactive
same,outcome,[2],inactive
same,outcome,[3],inactive
same,outcome,[4],inactive
CCC(CC)C1=NN2C(=N)/C(=C\c3cc(C)n(-c4cccc(C)c4)c3C)C(=O)N=C2S1,outcome,[1],inactive
same,outcome,[2],inactive
same,outcome,[3],inactive
same,outcome,[4],inactive
Cc1c(N2C(=O)/C(=C\c3ccccc3O)SC2=S)c(=O)n(-c2ccccc2)n1C,activation,[1],398% (active)
same,potentiation,[2],200% (active)
same,potentiation,[3],392% (active)
same,outcome,[4],inactive
O=C(COc1ccccc1)NC(=S)N1CCc2ccccc21,outcome,[1],inactive
same,potentiation,[2],20% (active)
same,outcome,[3],inactive
same,outcome,[4],inactive
Cc1cccc(-n2c(C)cc(/C=N/NC(N)=S)c2C)c1,outcome,[1],inactive
same,outcome,[2],inactive
same,outcome,[3],inactive
same,outcome,[4],inactive
Cc1c(CN2CCN(C)C(CCO)C2)[nH]c2c(Cl)cccc12 (configuration not stated),outcome,[1],inactive
same,outcome,[2],inactive
same,outcome,[3],inactive
same,outcome,[4],inactive
Oc1oc(-c2cccc3ccccc23)nc1/C=N/c1nccs1,outcome,[1],inactive
same,potentiation,[2],48.5% (active)
same,potentiation,[3],164% (active)
same,outcome,[4],inactive
O=C(NC(=S)N1CCN(C/C=C/c2ccccc2)CC1)c1c(F)cccc1F,activation,[1],139% (active)
same,potentiation,[2],28.5% (active)
same,outcome,[3],inactive
same,outcome,[4],inactive
COc1ccc(C2C(C(=O)c3ccccc3)=C(C)Nc3nc4ccccc4n32)cc1OC (configuration not stated),outcome,[1],inactive
same,outcome,[2],inactive
same,outcome,[3],inactive
same,outcome,[4],inactive
Cc1ccc(S(=O)(=O)NN2C(=O)/C(=C/c3cccs3)SC2=S)cc1,activation,[1],163% (active)
same,potentiation,[2],22.5% (active)
same,potentiation,[3],159% (active)
same,outcome,[4],inactive
Oc1c(Br)cc(Br)cc1C=Nc1cccnc1,activation,[1],146% (active)
same,potentiation,[2],48% (active)
same,outcome,[3],inactive
same,outcome,[4],inactive
COCCCNC(=O)CC(NS(=O)(=O)c1ccc(F)cc1)c1ccc(OC)cc1 (configuration not stated),outcome,[1],inactive
same,outcome,[2],inactive
same,outcome,[3],inactive
same,outcome,[4],inactive
CC(C)(C)c1cc(C(=O)NNC(=O)c2ccc(Cl)cc2)no1,activation,[1],200% (active)
same,potentiation,[2],86.5% (active)
same,potentiation,[3],257% (active)
same,outcome,[4],inactive
COc1cc(OC)cc(C(=O)Nc2nnc(SCC(=O)NCc3ccco3)s2)c1,activation,[1],150% (active)
same,potentiation,[2],30% (active)
same,potentiation,[3],158% (active)
same,outcome,[4],inactive
O=C(NC(=S)NCCC1=CCCCC1)c1ccc(Br)o1,activation,[1],212% (active)
same,potentiation,[2],304% (active)
same,potentiation,[3],371% (active)
same,outcome,[4],inactive
Oc1c(Br)cc(Br)cc1C=Nc1ccc2c(c1)OCCO2,activation,[1],159% (active)
same,outcome,[2],inactive
same,outcome,[3],inactive
same,outcome,[4],inactive
Fc1ccc2nc(Nc3nc4c(F)cc(F)cc4s3)sc2c1,activation,[1],165% (active)
same,potentiation,[2],74% (active)
same,potentiation,[3],210% (active)
same,outcome,[4],inactive
COCCCn1c(=S)[nH]c2sc3c(c2c1=O)CCCS3,activation,[1],147% (active)
same,potentiation,[2],30.5% (active)
same,outcome,[3],inactive
same,outcome,[4],inactive
CCCCN(CCCC)c1cn[nH]c(=O)c1Cl,outcome,[1],inactive
same,outcome,[2],inactive
same,outcome,[3],inactive
same,outcome,[4],inactive
Cc1ccc2nc(NC(=O)c3ccc(Br)o3)sc2c1,outcome,[1],inactive
same,outcome,[2],inactive
same,outcome,[3],inactive
same,outcome,[4],inactive
CC1(C)CC2CC(C)(CN2C(=S)NC(=O)c2ccccc2Cl)C1 (configuration not stated),activation,[1],341% (active)
same,potentiation,[2],154% (active)
same,potentiation,[3],426% (active)
same,outcome,[4],inactive
COc1ccc(CC(=O)c2ccccc2C(=O)O)cc1,outcome,[1],inactive
same,outcome,[2],inactive
same,outcome,[3],inactive
same,outcome,[4],inactive
O=S(=O)(NC(=S)NC1CCCCC1)c1ccc(Br)cc1,activation,[1],200% (active)
same,potentiation,[2],52% (active)
same,potentiation,[3],190% (active)
same,outcome,[4],inactive
Cc1cccc(-c2nnc(NC(=O)c3ccc(Cl)cc3)o2)c1,outcome,[1],inactive
same,potentiation,[2],30% (active)
same,potentiation,[3],155% (active)
same,outcome,[4],inactive
NC(=O)c1cccc(N=Cc2cc(Cl)cc(Cl)c2O)c1,activation,[1],178% (active)
same,potentiation,[2],25% (active)
same,potentiation,[3],154% (active)
same,outcome,[4],inactive
CN(C)CCNc1ncnc2c1sc1nc(N3CCCC3)c3c(c12)CC(C)(C)OC3,outcome,[1],inactive
same,potentiation,[2],32% (active)
same,outcome,[3],inactive
same,outcome,[4],inactive
CCOC(=O)c1ccc(Nc2nc(N3CCOCC3)nc(N3CCOCC3)n2)cc1,outcome,[1],inactive
same,outcome,[2],inactive
same,outcome,[3],inactive
same,outcome,[4],inactive
CCC1(c2ccc(Cl)cc2)NC(=S)N(c2ccc(C)cc2)N1 (configuration not stated),activation,[1],574% (active)
same,potentiation,[2],302% (active)
same,potentiation,[3],604% (active)
same,outcome,[4],inactive
COc1ccc(NC(=S)NC(=O)c2ccc(Br)o2)cc1,activation,[1],146% (active)
same,potentiation,[2],45.5% (active)
same,potentiation,[3],195% (active)
same,outcome,[4],inactive
O=C(O)c1ccc2c(=O)n3cc(C(=O)c4ccccc4O)cc(Cl)c3nc2c1,outcome,[1],inactive
same,outcome,[2],inactive
same,outcome,[3],inactive
same,outcome,[4],inactive
same,outcome,[5],inactive
Cc1cc(C(=O)CCl)c(C)n1-c1cccc([N+](=O)[O-])c1,outcome,[1],inactive
same,outcome,[2],inactive
same,outcome,[3],inactive
same,outcome,[4],inactive
same,outcome,[5],inactive
O=C(NC(=S)N1CCN(c2nc(-c3ccccc3)cs2)CC1)c1cncc(Br)c1,activation,[1],384% (active)
same,potentiation,[2],223% (active)
same,potentiation,[3],505% (active)
same,outcome,[4],inactive
Cc1ccc(C)c(Cn2c(O)c(N=NC(=S)Nc3ccccc3F)c3ccccc32)c1,outcome,[1],inactive
same,outcome,[2],inactive
same,outcome,[3],inactive
same,outcome,[4],inactive
same,outcome,[5],inactive
CCOc1cccc2sc(NC(=O)c3ccc(Br)s3)nc12,outcome,[1],inactive
same,outcome,[2],inactive
same,outcome,[3],inactive
same,outcome,[4],inactive
same,outcome,[5],inactive
CCC(C)NC(=O)Cn1c(-c2ccccc2)cc(C(C)=O)c1C (configuration not stated),outcome,[1],inactive
same,potentiation,[2],22% (active)
same,outcome,[3],inactive
same,outcome,[4],inactive
same,outcome,[5],inactive
COc1ccccc1NC(=O)CCN1CCN(c2ccc(Cl)cc2)CC1,outcome,[1],inactive
same,outcome,[2],inactive
same,outcome,[3],inactive
same,outcome,[4],inactive
CCOC(=O)c1sc(NC(=S)NC(=O)c2ccccc2)nc1C,outcome,[1],inactive
same,outcome,[2],inactive
same,outcome,[3],inactive
same,outcome,[4],inactive
same,outcome,[5],inactive
Oc1c(Br)cc(Br)cc1C=Nc1ccc2c(c1)OCO2,activation,[1],172% (active)
same,outcome,[2],inactive
same,outcome,[3],inactive
same,outcome,[4],inactive
